Measured values reported in ChEMBL document CHEMBL3351726 (J Med Chem, 2014).
Residues, ends and D or L forms follow the SMILES beside them.

What was measured:
[1] = Retention time of the compound measured over 30 mins at flow rate of 1 mL/min by HPLC; assay type: physicochemical; settings: 0.5 h
Procedure, shortened: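 Reversed-phase analytical HPLC or LC−MS on a SymmetryShield RP18 column (5 μm, 4.6 × 150 mm). Gradient 10−60% B over 30 min at 1 mL/min; A = 0.1% TFA in water, B = 0.1% TFA in acetonitrile.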

[2] = Retention time of the compound measured over 6 mins at flow rate of 0.5 mL/min by HPLC; assay type: physicochemical; settings: 0.1 h
[3] = molecular target: Sodium channel protein type 9 subunit alpha (Homo sapiens, UniProt Q15858); assay: Inhibition of human Nav1.7 expressed in HEK-293 cells at -130 to -110 mV holding potential by whole-cell voltage clamp analysis; assay type: cell-based, HEK293
HEK293 = assay: Selectivity ratio of IC50 for rat Nav1.2 expressed in HEK-293 cells to IC50 for human Nav1.7 expressed in HEK-293 cells; assay type: cell-based
[4] = Retention time of the compound measured over 15 mins at flow rate of 1 mL/min by HPLC

Chain of Sodium channel protein type 9 subunit alpha (Q15858 whole entry): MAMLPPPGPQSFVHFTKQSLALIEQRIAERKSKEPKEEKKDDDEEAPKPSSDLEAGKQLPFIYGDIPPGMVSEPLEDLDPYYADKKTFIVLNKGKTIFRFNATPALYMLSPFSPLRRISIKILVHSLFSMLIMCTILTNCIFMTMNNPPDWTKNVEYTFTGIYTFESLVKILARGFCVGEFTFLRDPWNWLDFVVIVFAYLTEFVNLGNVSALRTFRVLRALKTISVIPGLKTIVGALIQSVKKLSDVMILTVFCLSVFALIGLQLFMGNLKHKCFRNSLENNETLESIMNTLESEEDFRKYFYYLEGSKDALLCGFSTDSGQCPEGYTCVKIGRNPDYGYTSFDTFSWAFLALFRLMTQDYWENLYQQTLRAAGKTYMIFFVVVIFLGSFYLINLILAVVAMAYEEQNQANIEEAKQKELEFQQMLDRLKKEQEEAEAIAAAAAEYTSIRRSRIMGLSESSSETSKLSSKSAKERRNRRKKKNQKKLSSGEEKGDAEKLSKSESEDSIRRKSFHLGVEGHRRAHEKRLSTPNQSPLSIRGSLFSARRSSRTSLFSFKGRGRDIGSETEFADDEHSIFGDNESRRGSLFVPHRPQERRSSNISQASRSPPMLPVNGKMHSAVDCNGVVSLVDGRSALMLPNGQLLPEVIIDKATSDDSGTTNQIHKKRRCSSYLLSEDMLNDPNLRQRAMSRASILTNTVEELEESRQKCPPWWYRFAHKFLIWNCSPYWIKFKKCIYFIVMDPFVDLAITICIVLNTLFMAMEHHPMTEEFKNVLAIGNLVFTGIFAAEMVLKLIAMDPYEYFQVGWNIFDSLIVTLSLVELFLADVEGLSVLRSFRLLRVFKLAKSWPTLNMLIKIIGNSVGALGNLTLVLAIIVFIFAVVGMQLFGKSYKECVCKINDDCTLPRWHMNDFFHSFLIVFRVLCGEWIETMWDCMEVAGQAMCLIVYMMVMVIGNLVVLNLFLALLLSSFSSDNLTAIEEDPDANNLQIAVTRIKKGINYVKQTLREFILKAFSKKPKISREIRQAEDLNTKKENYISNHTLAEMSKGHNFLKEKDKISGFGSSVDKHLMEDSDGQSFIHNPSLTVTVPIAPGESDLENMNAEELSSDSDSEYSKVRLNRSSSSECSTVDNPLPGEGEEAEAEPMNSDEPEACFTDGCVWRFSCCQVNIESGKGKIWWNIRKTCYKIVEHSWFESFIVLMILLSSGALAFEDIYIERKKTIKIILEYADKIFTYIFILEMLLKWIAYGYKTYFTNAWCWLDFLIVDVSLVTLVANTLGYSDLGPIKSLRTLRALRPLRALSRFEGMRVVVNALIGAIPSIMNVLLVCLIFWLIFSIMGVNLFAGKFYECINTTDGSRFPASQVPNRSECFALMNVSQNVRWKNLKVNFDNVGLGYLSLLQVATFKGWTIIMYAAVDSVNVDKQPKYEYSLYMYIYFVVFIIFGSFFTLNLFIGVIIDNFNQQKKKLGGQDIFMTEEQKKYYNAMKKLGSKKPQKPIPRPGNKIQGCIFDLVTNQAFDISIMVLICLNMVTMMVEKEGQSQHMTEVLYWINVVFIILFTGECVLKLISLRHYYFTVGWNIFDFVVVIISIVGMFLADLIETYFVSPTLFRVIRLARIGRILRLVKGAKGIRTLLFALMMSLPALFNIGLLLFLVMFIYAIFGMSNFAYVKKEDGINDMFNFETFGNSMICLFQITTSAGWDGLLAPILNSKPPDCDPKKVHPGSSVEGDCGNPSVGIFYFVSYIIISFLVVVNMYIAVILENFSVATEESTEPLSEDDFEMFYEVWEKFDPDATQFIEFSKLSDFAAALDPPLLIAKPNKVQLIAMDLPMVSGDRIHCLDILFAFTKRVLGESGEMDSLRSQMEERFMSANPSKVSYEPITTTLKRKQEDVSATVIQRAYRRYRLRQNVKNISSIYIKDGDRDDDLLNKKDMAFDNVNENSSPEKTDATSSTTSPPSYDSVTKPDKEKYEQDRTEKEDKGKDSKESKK

SMILES	Retention_time [1]	Retention_time [2]	IC50 [3]	Ratio IC50 (HEK293)	Retention_time [4]
COC(=O)[C@H](Cc1c[nH]c2ccccc12)NC(=O)[C@H](CC(C)C)NC(=O)[C@H](CCCCN)NC(=O)[C@H](CCCCN)NC(=O)[C@H](CCCCN)NC(=O)[C@@H]1CSSC[C@@H]2NC(=O)[C@H](CCCCN)NC(=O)[C@H](CCCNC(=N)N)NC(=O)[C@H](CCC(=O)O)NC(=O)[C@H](CO)NC(=O)[C@H](CC(=O)O)NC(=O)[C@@H]3CSSC[C@H](NC(=O)[C@H](C(C)C)NC(=O)[C@H](CCSC)NC(=O)CNC(=O)[C@H](CCC(=O)O)NC(=O)[C@H](CSSC[C@H](NC(=O)[C@@H](N)Cc4ccc(O)cc4)C(=O)N[C@@H](CCC(N)=O)C(=O)N[C@@H](CCCCN)C(=O)N[C@@H](Cc4c[nH]c5ccccc45)C(=O)N[C@@H](CCSC)C(=O)N[C@@H](Cc4c[nH]c5ccccc45)C(=O)N[C@@H]([C@@H](C)O)C(=O)N3)NC2=O)C(=O)N[C@@H](CCCNC(=N)N)C(=O)N[C@@H](CC(C)C)C(=O)N[C@@H](Cc2c[nH]c3ccccc23)C(=O)N1	13.17 min	2.93 min	0.6 nM	5	
CC[C@H](C)[C@H](NC(=O)[C@@H](NC(=O)[C@H](CCCCN)NC(=O)[C@H](CCCCN)NC(=O)[C@H](CCCCN)NC(=O)[C@@H]1CSSC[C@@H]2NC(=O)[C@H](CCCCN)NC(=O)[C@H](CCCNC(=N)N)NC(=O)[C@H](C)NC(=O)[C@H](CO)NC(=O)[C@H](CC(=O)O)NC(=O)[C@@H]3CSSC[C@H](NC(=O)[C@H](C(C)C)NC(=O)[C@H](CC(C)C)NC(=O)CNC(=O)[C@H](CCC(=O)O)NC(=O)[C@H](CSSC[C@H](NC(=O)[C@@H](N)Cc4ccc(O)cc4)C(=O)N[C@@H](CCC(N)=O)C(=O)N[C@@H](CCCCN)C(=O)N[C@@H](Cc4c[nH]c5ccccc45)C(=O)N[C@@H](CCSC)C(=O)N[C@@H](Cc4c[nH]c5ccccc45)C(=O)N[C@@H]([C@@H](C)O)C(=O)N3)NC2=O)C(=O)N[C@@H](CCCNC(=N)N)C(=O)N[C@@H](CC(C)C)C(=O)N[C@@H](Cc2c[nH]c3ccccc23)C(=O)N1)C(C)C)C(=O)O (HELM PEPTIDE1{Y.C.Q.K.W.M.W.T.C.D.S.A.R.K.C.C.E.G.L.V.C.R.L.W.C.K.K.K.V.I}$PEPTIDE1,PEPTIDE1,2:R3-16:R3|PEPTIDE1,PEPTIDE1,9:R3-21:R3|PEPTIDE1,PEPTIDE1,15:R3-25:R3$$$V2.0)	14.79 min		4 nM		9 min
[H][C@]12CSSC[C@@H](C(=O)N[C@@H](CCCCN)C(=O)N[C@@H](CCCCN)C(=O)N[C@@H](CC(C)C)C(=O)N[C@@H](Cc3c[nH]c4ccccc34)C(=O)O)NC(=O)[C@H](Cc3c[nH]c4ccccc34)NC(=O)[C@H](CC(C)C)NC(=O)[C@H](CCCNC(=N)N)NC(=O)[C@]3([H])CSSC[C@]([H])(NC(=O)[C@]([H])([C@@H](C)O)NC(=O)[C@H](Cc4c[nH]c5ccccc45)NC(=O)[C@H](CCSC)NC(=O)[C@H](Cc4c[nH]c5ccccc45)NC(=O)[C@H](CCCCN)NC(=O)[C@H](CCC(N)=O)NC(=O)[C@@H](NC(=O)[C@@H](N)Cc4ccc(O)cc4)CSSC[C@]([H])(NC1=O)C(=O)N[C@@H](CCC(=O)O)C(=O)NCC(=O)N[C@@H](CC(C)C)C(=O)N[C@@H](C(C)C)C(=O)N3)C(=O)N[C@@H](CC(=O)O)C(=O)N[C@@H](CO)C(=O)N[C@@H](C)C(=O)N[C@@H](CCCNC(=N)N)C(=O)N[C@@H](CCCCN)C(=O)N2 (HELM PEPTIDE1{Y.C.Q.K.W.M.W.T.C.D.S.A.R.K.C.C.E.G.L.V.C.R.L.W.C.K.K.L.W}$PEPTIDE1,PEPTIDE1,2:R3-16:R3|PEPTIDE1,PEPTIDE1,9:R3-21:R3|PEPTIDE1,PEPTIDE1,15:R3-25:R3$$$V2.0)	15.35 min		67 nM	1	9.25 min
